In the library only some 1.6% were active in any assay of this set; here they are far more common.
RAD52 inh: inhibitors of human RAD52 DNA annealing | recombinant RAD52 DNA annealing, FRET fluorescence | inhibition, % at 18.7 µM | 360,000 tested, 0.46% active;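 active = every replicate showing at least 50% inhibition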
UBC13 polyUb: blocks human UBC13 polyubiquitin chain formation. TR-FRET. inhibition, % at 20 µM. 330,000 tested, 0.47% active; in the data active = inhibition above about 45%, passing the limit was not always enough
DNA FID counter: counter-screen for HCV NS3 helicase inhibitors: DNA intercalator displacement. DNA fluorescent intercalator displacement, fluorescence. inhibition, % at 7.9 µM. 290,000 tested, 0.17% active. AID 1845; in the data active = inhibition above about 37%;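 also: higher means more ethidium bromide displaced from hairpin DNA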
Neddylation inh: inhibitors of human cullin neddylation; P61081+Q13564; TR-FRET cullin neddylation, biochemical; calls only at 25 µM; 360,000 tested, 0.58% active; AID 651699; in the data active = inhibition above about 36%
Target sequence (P61081 whole entry, looked up): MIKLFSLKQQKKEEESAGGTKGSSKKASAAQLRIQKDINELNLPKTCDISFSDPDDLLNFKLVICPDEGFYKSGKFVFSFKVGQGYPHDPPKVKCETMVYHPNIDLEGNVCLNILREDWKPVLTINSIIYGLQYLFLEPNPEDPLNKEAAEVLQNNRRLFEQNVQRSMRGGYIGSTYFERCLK
Target sequence (Q13564 whole entry, looked up): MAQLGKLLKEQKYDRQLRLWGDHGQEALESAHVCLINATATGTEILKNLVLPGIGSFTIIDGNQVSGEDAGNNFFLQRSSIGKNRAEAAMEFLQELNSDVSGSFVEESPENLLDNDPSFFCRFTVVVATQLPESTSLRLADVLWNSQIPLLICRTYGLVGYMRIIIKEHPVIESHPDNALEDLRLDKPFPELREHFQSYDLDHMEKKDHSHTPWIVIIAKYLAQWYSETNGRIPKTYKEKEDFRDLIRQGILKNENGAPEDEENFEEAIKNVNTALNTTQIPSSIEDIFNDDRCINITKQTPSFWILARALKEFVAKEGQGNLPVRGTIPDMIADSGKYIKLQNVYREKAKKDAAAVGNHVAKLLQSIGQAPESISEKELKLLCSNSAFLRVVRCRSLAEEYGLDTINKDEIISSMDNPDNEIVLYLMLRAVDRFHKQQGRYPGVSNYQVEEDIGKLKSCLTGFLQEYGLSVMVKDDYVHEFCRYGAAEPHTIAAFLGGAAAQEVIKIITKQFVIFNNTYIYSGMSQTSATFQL
RAD54 inh: blocks human RAD54 Holliday junction branch migration. Q92698. FAM/BHQ fluorescence. inhibition, % at 10.4 µM. 360,000 tested, 0.14% active. AID 602329;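 active = mean normalized replicate activity at least 40 and at least half of replicates scoring 40 or more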;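 also: inhibitors cause a drop in the FAM fluorescence signal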
Apaf-1 inh: inhibitors of human Apaf-1 apoptosome; 330,000 tested, 0.71% active; O14727; inhibition, % at 20 µM; reconstituted apoptosome caspase-3 activity, DEVD-Rh110 fluorescence; active = inhibition of at least 40% at 20 µM
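Assay system: Apoptosome proteins | Medium: pH 7.5 Hepes buffer with CHAPS, BSA, DTT | Also added: Cytochrome c and DEVD-Rh110 substrate | Times: 30 min plus 50 min, RT | Detection: Rhodamine 110 fluorescence at Ex 480/Em 540 nm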
Hits are given with their value; ! = not confirmed by another sample.

For C[C@@H]1CCCCO[C@@H](CN(C)C)[C@H](C)CN([C@H](C)CO)C(=O)c2cc(NC(=O)Nc3ccc(C(F)(F)F)cc3)ccc2O1 the results were RAD52 inh 50 and RAD54 inh inactive.
For COC(=O)c1sc(-c2ccc(C(C)(C)C)cc2)cc1NC(=O)CSCC(=O)O the results were RAD52 inh inactive, UBC13 polyUb inactive, DNA FID counter inactive, Neddylation inh active and Apaf-1 inh inactive.
`O=c1oc2ccccc2nc1/C=C(O)/C=C\c1ccccc1` gave UBC13 polyUb inactive, DNA FID counter inactive, Neddylation inh inactive and Apaf-1 inh inactive.
For Cc1cccc(OCC(=O)Nc2ccc3c(c2)nc(CCN2CCCCC2)n3C)c1 the results were RAD52 inh inactive, UBC13 polyUb inactive, DNA FID counter inactive, Neddylation inh inactive, RAD54 inh inactive and Apaf-1 inh inactive.
For CC(=O)O[C@]1(C(C)=O)CCC2C3C=C(C)C4=CC(=O)CC[C@]4(C)C3CC[C@@]21C (stereo not given in full) the results were RAD52 inh inactive, UBC13 polyUb inactive, DNA FID counter inactive, Neddylation inh inactive, RAD54 inh inactive and Apaf-1 inh inactive.
For CN(C)CC#Cc1ccc([C@@H]2[C@@H](CO)N3CCCCN(C(=O)Nc4ccccc4F)C[C@H]23)cc1 the results were RAD52 inh 54 and RAD54 inh inactive.
COc1cccc(CN2C[C@@H]3N[C@H](C2)C3c2ccc(-c3cccc(C#N)c3)cc2)c1 (stereo not given in full) was read as RAD52 inh 55.
For COc1ccc(NS(=O)(=O)c2cccc(NC(=O)C3=NN(c4ccccc4)C(=O)CC3)c2)cc1 the results were RAD52 inh inactive, UBC13 polyUb inactive, DNA FID counter inactive, Neddylation inh inactive, RAD54 inh inactive and Apaf-1 inh inactive.
CCOC(=O)c1c(NC(=O)CN(C)C2CCN(C)CC2)sc(C(=O)Nc2ccccc2)c1C was read as RAD52 inh inactive, UBC13 polyUb inactive, DNA FID counter 37.0, Neddylation inh inactive and Apaf-1 inh inactive.
CC(C)NC(=O)Nc1ccc2c(c1)CC(=O)N([C@@H](C)CO)C[C@H](C)[C@H](CN(C)C)O2 was read as RAD52 inh inactive and RAD54 inh inactive.
O=c1oc2ccccc2nc1/C=C(O)/C=C/c1ccc(F)cc1 was read as UBC13 polyUb inactive, DNA FID counter 40, Neddylation inh inactive, RAD54 inh inactive and Apaf-1 inh inactive.
For COC(=O)C[C@@H]1CC[C@@H]2[C@@H](COc3ccc(NC(=O)c4ccccc4)cc3C(=O)N2C)O1 the results were RAD52 inh inactive and RAD54 inh inactive.
COc1cccc(-c2ccc(C3[C@@H]4CN(Cc5cccc(F)c5)C[C@H]3N4)cc2)c1 (stereo not given in full) was read as RAD52 inh 53.
Screening Nc1cc(N2CCCC2)c(Cl)cc1[N+](=O)[O-] returned RAD52 inh inactive, UBC13 polyUb inactive, DNA FID counter inactive, Neddylation inh inactive and Apaf-1 inh 42.6.
For O=C(Nc1cccc2nsnc12)c1ccc2c(c1)OCCO2 the results were UBC13 polyUb inactive, DNA FID counter inactive, Neddylation inh active, RAD54 inh inactive and Apaf-1 inh inactive.
`C[C@@H]1CN([C@@H](C)CO)C(=O)c2cccc(NC(=O)Nc3ccccc3)c2O[C@H]1CN(C)S(=O)(=O)c1ccc(F)cc1` gave RAD52 inh inactive and RAD54 inh inactive.
CC(C)(C)NC(=O)C(c1ccncc1)n1c(=O)c(-c2ccco2)nc2ccccc21 (stereo not given) was read as RAD52 inh inactive and Neddylation inh active.
COc1ccc(-c2ccc3c(N)c(C(=O)c4cccc(OC)c4)sc3n2)cc1 was read as UBC13 polyUb inactive, DNA FID counter inactive, Neddylation inh inactive, RAD54 inh inactive and Apaf-1 inh inactive.
For N#Cc1ccc(-c2ccc(C3[C@@H]4CN(C(=O)Nc5ccc(C(F)(F)F)cc5)C[C@H]3N4)cc2)cc1 (stereo not given in full) the results were RAD52 inh 80!.
Screening Nc1c(C(=O)NCc2ccco2)c2nc3ccccc3nc2n1CCc1ccc(F)cc1 returned UBC13 polyUb inactive, DNA FID counter inactive, RAD54 inh inactive and Apaf-1 inh 77.6.
Cc1ccc(C(=O)Nc2sc3c(c2C(=O)O)CCC(C)C3)o1 (stereo not given) was read as RAD52 inh inactive, UBC13 polyUb inactive, Neddylation inh active, RAD54 inh inactive and Apaf-1 inh inactive.

High-throughput results from PubChem BioAssay.
